Assay results from ChEMBL document CHEMBL1121626, “Quantitative structure-activity relationships for N-[N',N'-disubstituted-amino)acetyl]arylamines for local anesthetic activity and acute toxicity” (J Med Chem, 1980).
Calls of active or inactive are those of the source. The calls are words filed in the database; no cut-off is given here.

How the values were obtained:
Oryctolagus cuniculus [1] = test: Compound was evaluated for anesthetic dose (pAD = log 1/AD; AD = anesthetic dose)
[2] = Partition coefficient (logP) (cyclohexane); type: physicochemical; conditions: cyclohexane/water
Summary of the method: (§1)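 Partition coefficients were measured by Brändström's titrimetric method at 25 °C in 1-octanol/water or cyclohexane/water. Amine hydrochloride in aqueous solution pre-saturated with the solvent was one-fifth neutralized with NaOH, then solvent was added. The pH was held at its original value by automatic alkali addition until equilibrium. Each value is the mean of eight determinations, reported with 95% confidence intervals.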

[3] = Partition coefficient (logP); type: physicochemical; conditions: octanol/water
Summary of the method: as §1

[4] = Dissociation constant was observed; type: physicochemical
Summary of the method: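 Values for water-insoluble compounds were obtained by extrapolation. Two values were derived indirectly from P = P'(1 + 10^(pKa − pH)), using P' measured at pH 12 and 7.34, or at pH 7.2 and 6.0.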

Oryctolagus cuniculus [5] = test: Anaesthetic activity measured as anaesthetic dose (AD) required to nullify the rabbit corneal reflex after 5 min; type: functional, Cornea
Summary of the method: (§2)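 Aqueous drug solution, 0.25 mL, applied to rabbit cornea for 1 min, then wiped off. 100 regular mechanical stimulations were given. The minimal active dose is the concentration that abolished the corneal reflex at 5 min. Testing was repeated until 10 concordant results were obtained, with experimental error no more than 10%.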

[6] = Compound was evaluated for the apparent partition coefficient at pH 7.4; type: physicochemical; conditions: octanol/water
Summary of the method: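 Apparent partition coefficient at pH 7.4 was calculated from the octanol/water log P and pKa using P = P'(1 + 10^(pKa − pH)).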

[7] = Intravenous lethal dose of the compound; type: ADME, organism-based; conditions: mouse, in vivo
Summary of the method: (§3)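 Mice, groups of 10 randomized animals; aqueous drug solution given intravenously at 0.2 mL/20 g body weight. Percentage dead scored 5 days after start of experiment; LD50 derived by the usual statistical method, reported with 95% confidence interval.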

Mus musculus [8] = test: Compound was evaluated for lethal dose (pLD50 = log1/LD50 in mol/kg.); type: toxicity, organism-based; conditions: in vivo
Summary of the method: as §3

Mus musculus [9] = species: Mus musculus; test: Antiarrhythmic activity (arrhythmy induced by HCCl3 in mice) measured as its effect on ventricular fibrillation; No effect; type: functional, organism-based; conditions: Heart
Mus musculus [10] = test: Delay of respiratory arrest was observed at 10 mg/kg ip in mice in antiarrhythmic assay; type: functional, Heart; conditions: route intraperitoneal
Mus musculus [11] = test: Delay of respiratory arrest was observed at 5 mg/kg ip in mice in antiarrhythmic assay; type: functional, Heart; conditions: route intraperitoneal
Oryctolagus cuniculus [12] = test: Anaesthetic activity measured as anaesthetic dose (AD) required to nullify the rabbit corneal reflex after 5 min;d = Irritant; type: functional, organism-based; conditions: Cornea
Summary of the method: as §2

Compound | pAD (Oryctolagus cuniculus [1]) | logP [2] | logP [3] | pKa [4] | AD (Oryctolagus cuniculus [5]) [mM] | logD [6] | LD50 [7] [µmol/kg] | pLD50 (Mus musculus [8]) | Activity (Mus musculus [9]) | Increase (Mus musculus [10]) [%] | Increase (Mus musculus [11]) [%] | AD (Oryctolagus cuniculus [12])
CCN(CC)CC(=O)NC1CCc2ccccc21.Cl (stereo not given) | 1.45 | 1.645 | 2.74 | 8.19 | 27.9 | 1.88 | 238 | 3.62 | inactive | – | – | –
CCCN(CCC)CC(=O)NCc1ccccc1.Cl | 1.75 | 2.386 | 3.11 | – | 17.5 | – | 254 | 3.59 | inactive | – | – | –
CCCCCN(CCCCC)CC(=O)NCc1ccccc1.Cl | 1.53 | 5.259 | 5.19 | – | 29.3 | – | – | – | inactive | – | – | –
CCN(CC)CC(=O)NC(c1ccccc1)c1ccccc1.Cl | 1.82 | 3.2 | 3.74 | – | 15 | – | 212 | 3.67 | inactive | 27.8 | – | –
CCCCN(CCCC)CC(=O)NCc1ccccc1.Cl | 1.8 | 3.791 | 4.16 | – | 16 | – | 116 | 3.93 | inactive | – | 33.2 | –
CCN(CC)CC(=O)NCc1ccccc1.Cl | 0.93 | 1.02 | 2.14 | 8.07 | 117 | 1.39 | 376 | 3.42 | inactive | 25 | – | –
Cl.O=C(CN1CCOCC1)NCc1ccccc1 | 0.73 | -1.132 | 0.672 | 4.98 | 185 | 0.67 | 1720 | 2.77 | inactive | – | – | –
CN(C)CC(=O)NCc1ccccc1.Cl | – | -0.453 | 1.11 | 7.62 | – | 0.681 | 735 | 3.13 | inactive | – | – | Irritant
CCN(CC)CC(=O)NCc1ccccc1-c1ccccc1.Cl | 1.82 | 3.2 | 3.74 | – | 34.5 | – | 128 | 3.89 | inactive | – | 20.5 | –
CCN(CC)CC(=O)NC1c2ccccc2-c2ccccc21.Cl | 1.82 | 3.067 | 3.64 | 7.98 | 15.1 | 2.96 | 146 | 3.83 | inactive | – | – | –
CCCN(CCC)CC(=O)NC1CCc2ccccc21.Cl (stereo not given) | 1.89 | 3.277 | 3.79 | – | 12.8 | – | 145 | 3.84 | inactive | – | – | –
CCCN(CCC)CC(=O)NC1c2ccccc2-c2ccccc21.Cl | 1.68 | 4.44 | 4.61 | 7.28 | 20.9 | 4.37 | – | – | inactive | – | – | –
CCN(CC)CCOC(=O)c1ccc(N)cc1.Cl [PROCAINE HYDROCHLORIDE] | – | – | – | – | 36.7 | – | 169 | – | inactive | – | – | –
Cl.O=C(CN1CCCCC1)NCc1ccccc1 | 0.73 | 1.198 | 2.27 | 7.71 | 186 | 1.78 | 245 | 3.61 | inactive | – | – | –
O=C(CN1CCCC1)NCc1ccccc1 | 0.71 | 0.156 | 1.69 | 8.27 | 196 | 0.769 | 361 | 3.44 | inactive | – | – | –
CCN(CC)CC(=O)NC1c2ccccc2CCc2ccccc21.Cl | 1.25 | 4.153 | 4.41 | – | 20.9 | – | 139 | 3.86 | inactive | – | – | –
CCN(CC)CC(=O)NC1CC(c2ccccc2)c2ccccc21.Cl (stereo not given) | 1.55 | 4.153 | 4.41 | – | 55.8 | – | 164 | 3.78 | inactive | – | – | –
